Experiments:
[1] = type: in vivo, human; conditions: for dose proportionality of PK: p.o. tablet dosing
Summary of the method: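 Plasma parent, M5 and M6 concentration-time data came from clinical studies. In healthy volunteers, dosing was i.v., 150–600 mg single-dose tablet p.o., or 300–750 mg multiple-dose tablet. In HCV patients, dosing was 50–300 mg single-dose or 50–400 mg multiple-dose capsule, or 300–450 mg multiple-dose tablet; 450 mg once daily gave Day 7 profiles with washout. Itraconazole DDI: healthy volunteers; HCV patients received 300 mg multiple-dose tablet plus 200 mg multiple-dose itraconazole.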

Minimal PBPK model = type: in vivo, human

| effect of itraconazole coadministration on early metabolite profile ([1]; itraconazole DDI, plasma) | dose proportionality of PK [1] | effect of itraconazole coadministration on uprifosbuvir exposure ([1]; itraconazole DDI study, plasma) | share of unabsorbed uprifosbuvir dose metabolized into M5 (Minimal PBPK model; gut) [%] | share of unabsorbed uprifosbuvir dose metabolized into M6 (Minimal PBPK model; gut) [%] | share of unabsorbed uprifosbuvir dose metabolized into pseudo-M4 (Minimal PBPK model; gut) [%] | unabsorbed fraction of uprifosbuvir dose (metabolized in gut) (Minimal PBPK model; p.o., based on the model) [%] | uprifosbuvir dose estimated to reach the liver unchanged (Minimal PBPK model; p.o., based on the model) | Structure (SMILES) | effect of itraconazole coadministration on uprifosbuvir tmax ([1]; itraconazole DDI study, plasma) |
| --- | --- | --- | --- | --- | --- | --- | --- | --- | --- |
| first M6 peak was almost absent | not dose proportional | – | – | – | – | – | – | C[C@@]1(Cl)[C@H](O)[C@@H](CO)O[C@H]1n1ccc(=O)[nH]c1=O [M6] | – |
| – | dose proportional | large increase in uprifosbuvir exposure | 11 | 52 | 37 | 86 | about 14% | CC(C)OC(=O)[C@@H](C)N[P@@](=O)(OC[C@H]1O[C@@H](n2ccc(=O)[nH]c2=O)[C@](C)(Cl)[C@@H]1O)Oc1ccccc1 [uprifosbuvir] | delayed time to reach maximum uprifosbuvir plasma concentration |
